Results filed as inconclusive are left out.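 The calls were made as follows, unless noted: active = inhibition over a set limit, the all-compound mean plus 3 SD, in both replicate runs; inconclusive = over that limit in just one replicate run; inactive = at or under that limit in both runs.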
How the values were obtained:
[1] = OD615 S. cerevisiae growth inhibition, permissive medium, pilot counter-assay, permissive growth control for S. cerevisiae lifespan shortening project (AID 705;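 active = growth inhibition above 25% in both replicates, a cutoff set 3 SD above the mean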); conditions: OD615, 24 h, at 10 µM, active compounds read high
In short: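 Material: engineered DeaD yeast; compound dosing: one dose 10 µM, DMSO 0.25% final; measure: yeast growth inhibition indicated by reduced 24 h OD615; detection: OD615 turbidity read; incubation: cells pre-grown 4 h, then 24 h compound exposure, 30 °C humidified; medium: permissive synthetic complete medium with raffinose and galactose carbon sources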

[2] = Restrictive medium S. cerevisiae growth inhibition, OD615, pilot screen of yeast lifespan reduction project, restrictive growth control (AID 706;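 active = growth inhibition above a set limit, 3 SD over mean compound inhibition, in both replicates, cut at about 43% in these data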;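 also: modified DeaD lifespan yeast strain shifted to restrictive glucose medium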); conditions: OD615, 48 h, at 10 µM, active compounds read high
In short: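 material = engineered S. cerevisiae DeaD strain | medium = glucose-based CSMM-D restrictive medium | times = 4 h pre-incubation, 48 h exposure at 30 °C | technique = OD615 absorbance reading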

[3] = viability gain of MRP-1-high H69AR cells under doxorubicin, pilot screen, MRP-1 activator project, CellTiter-Glo, duplicate (AID 807;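 active = viability increase at or above a cutoff of the median across tested compounds plus 3 SD, cut at about 8.5% in these data, passing the limit was not always enough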;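 also: compound pretreatment 18-22 h then 72 h combined with doxorubicin; 0% = doxorubicin alone and 100% = vehicle without doxorubicin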); conditions: H69AR viability with doxorubicin, CellTiter-Glo luminescence; at 10 µM; active compounds read high
[4] = growth suppression of beta-catenin knockout HCT116, pilot screen, human colon tumor cells (AID 823;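 active = cell viability at or below a set limit in both duplicate runs, the limit being the all-compound median minus 4 SD, cut at about 23% in these data, passing the limit was not always enough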;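 also: 0% = wells killed by 20 µM Hyamine and 100% = untreated DMSO cell wells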); conditions: CellTiter-Glo, 60 h, at 10 µM, active compounds read low
[5] = growth suppression of PTEN-deleted HCT116, pilot screen, cell-based, HCT116 clonal line, CellTiter-Glo (AID 824;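 active = viability at or below 27.92% in each of two runs, the all-compound median minus 4 SD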;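 also: 0% = 20 µM Hyamine control and 100% = vehicle cell control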); conditions: 60 h, at 10 µM, active compounds read low
[6] = inhibitors of the yeast RAM network, pilot screen, dse1pr::URA3 reporter, 5-FOA selection (AID 869);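 also: 0% = DMSO wells with no growth and 100% = 10 µM 1-NA-PP1 with full growth; RAM network block rescues cells from 5-FOA so hits raise OD615 growth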; conditions: S. cerevisiae dse1pr::URA3 5-FOA growth, OD615, 2 d; at 10 µM; active compounds read high; strain carries analog-sensitive mutant Cbk1 kinase
[7] = RAM signaling pathway blockade in yeast – S. cerevisiae, Pdr1DBD-CYC8 efflux-inhibited sensitized strain, primary screen (AID 1298;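 active = RAM network inhibition above 8.4% in each of two replicates, 3 SD over the compound average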;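 also: 0% = DMSO untreated cells without growth and 100% = 10 µM 1-NA-PP1 full growth; higher means more yeast growth rescued from 5-FOA killing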); conditions: S. cerevisiae cbk1-as DSE1-URA3 strain, 5-FOA growth OD615, 2 d; at 50 µM; active compounds read high

CCOC(=O)N1CCN(C(=O)c2cc3c(-c4ccc(Cl)cc4)nn(C)c3s2)CC1
inactive: growth inhibition [1] -5.13% | growth inhibition [2] 4.77% | viability increase [3] -6.02% | viability [4] 55.8% | viability [5] 49.2% | inhibition [6] 0.47% | RAM network inhibition [7] 1.8%

COc1ccc(C(=O)N2CCC(C(=O)Nc3ccc(OC)c(OC)c3)CC2)cc1
inactive: growth inhibition [1] -6.75% | growth inhibition [2] -8.78% | viability increase [3] -0.38% | viability [4] 89.7% | viability [5] 89% | inhibition [6] 1.28% | RAM network inhibition [7] 2.4%

CCOC(=O)C1CCCN(C(=O)Cn2ncc3c(=O)oc4ccc(C)cc4c32)C1 (stereo not given)
inactive: growth inhibition [1] -11.9% | growth inhibition [2] -24.9% | viability increase [3] -1.41% | viability [4] 106% | viability [5] 95% | inhibition [6] 2.19% | RAM network inhibition [7] 3.43%

O=S(=O)(c1ccc(Oc2ccc(S(=O)(=O)N3CCOCC3)cc2)cc1)N1CCOCC1
inactive: growth inhibition [1] -21.5% | growth inhibition [2] -21.2% | viability increase [3] -1.32% | viability [4] 82.7% | viability [5] 87.6% | inhibition [6] 4.01% | RAM network inhibition [7] 4.04%

O=C(O)c1cc(-c2ccc(Cl)cc2)n[nH]1
inactive: growth inhibition [1] -6.99% | growth inhibition [2] 0.335% | viability increase [3] -0.39% | viability [4] 100% | viability [5] 96% | inhibition [6] 0.27% | RAM network inhibition [7] 0.61%

Cc1ccc(Cl)cc1N1CCN(C(=O)COc2ccc(S(=O)(=O)NC(C)C)cc2)CC1
inactive: growth inhibition [1] 4.32% | growth inhibition [2] -7.2% | viability increase [3] -4.67% | viability [4] 37.3% | viability [5] 54.8% | inhibition [6] 1% | RAM network inhibition [7] 6.06%

COc1cccc(-c2cc(C(=O)N3CCN(c4ncccn4)CC3)c3ccccc3n2)c1
inactive: growth inhibition [1] 0.09% | growth inhibition [2] -2.04% | viability increase [3] -6.25% | viability [4] 62% | viability [5] 64% | inhibition [6] 1.14% | RAM network inhibition [7] -0.21%

O=C(NCCN1CCN(c2ccccc2F)CC1)C1CCCN(S(=O)(=O)c2cnc[nH]2)C1 (stereo not given)
inactive: growth inhibition [1] 5.84% | growth inhibition [2] 3.21% | viability increase [3] -1.19% | viability [4] 104% | viability [5] 98% | inhibition [6] 2.38% | RAM network inhibition [7] 0.68%

COc1ccc(CC2CCOC2=O)cc1 (stereo not given)
inactive: growth inhibition [1] -10.7% | growth inhibition [2] -8.8% | viability increase [3] 0.08% | viability [4] 98% | viability [5] 93.9% | inhibition [6] 1.93% | RAM network inhibition [7] -0.09%

CN(C)c1ccc(NC(=O)c2cccc(N3C(=O)CCC3=O)c2)cc1
inactive: growth inhibition [1] 5.53% | growth inhibition [2] 4.7% | viability increase [3] 1.36% | viability [4] 106% | viability [5] 100% | inhibition [6] -0.005% | RAM network inhibition [7] 4.75%

CCOC(=O)C1CCCN(C(=O)c2cc3c(=O)n(C)c4ccccc4c3n2C)C1 (stereo not given)
inactive: growth inhibition [1] -1.98% | growth inhibition [2] 0.3% | viability increase [3] -3.5% | viability [4] 94.2% | viability [5] 92.7% | inhibition [6] 0.67% | RAM network inhibition [7] -0.46%

c1ccc(-c2noc(CN3CCN(c4ccccc4)CC3)n2)cc1
inactive: growth inhibition [1] -8.41% | growth inhibition [2] 2.94% | viability increase [3] -2.27% | viability [4] 94.5% | viability [5] 97.3% | inhibition [6] 0.125% | RAM network inhibition [7] 3.29%

CCC(=O)N1C(C(=O)N2CCCC2)CSC1c1ccc(OC)cc1 (stereo not given)
inactive: growth inhibition [1] -12.1% | growth inhibition [2] -12.3% | viability increase [3] -3.3% | viability [4] 96% | viability [5] 97.5% | inhibition [6] -0.035% | RAM network inhibition [7] 0.53%

CCOC(=O)C1=C(C)OC(N)=C(C#N)C1c1c(C)nn(-c2ccccc2)c1Cl (stereo not given)
inactive: growth inhibition [1] -11.9% | growth inhibition [2] -20% | viability increase [3] -3.98% | viability [4] 102% | viability [5] 98.1% | inhibition [6] 3.71% | RAM network inhibition [7] 7.39%

CCC(C)Sc1nnc(Cc2cc(=O)[nH]c(=O)[nH]2)n1-c1ccc(OC)cc1 (stereo not given)
inactive: growth inhibition [1] 5.64% | growth inhibition [2] -6.83% | viability increase [3] -0.09% | viability [4] 104% | viability [5] 102% | inhibition [6] 0.295% | RAM network inhibition [7] 2.22%

O=S(=O)(CCc1ccccc1)N1CCOCC1
inactive: growth inhibition [1] 1.85% | growth inhibition [2] -1.08% | viability increase [3] -1.35% | viability [4] 106% | viability [5] 103% | inhibition [6] 0.8% | RAM network inhibition [7] 2.83%

Cc1ccccc1C(=O)NCCN=C1NS(=O)(=O)c2ccccc21
inactive: growth inhibition [1] -7.76% | growth inhibition [2] 10.5% | viability increase [3] 0.1% | viability [4] 113% | viability [5] 103% | inhibition [6] 0.69% | RAM network inhibition [7] 1.88%

COc1cc(C2N(c3ccccc3)CCN2c2ccccc2)ccc1OC(C)=O
inactive: growth inhibition [1] -18.8% | growth inhibition [2] -13.6% | viability increase [3] 0.59% | viability [4] 96.3% | viability [5] 94.5% | inhibition [6] 0.44% | RAM network inhibition [7] 2.35%

CCCNC(=O)Nc1cc(OCC)c(N2CCOCC2)cc1OCC
inactive: growth inhibition [1] -0.41% | growth inhibition [2] 6.55% | viability increase [3] -1.37% | viability [4] 99.6% | viability [5] 105% | inhibition [6] 1.57% | RAM network inhibition [7] 0.87%

Cn1c(-n2c(CCN3C(=O)c4ccccc4C3=O)nc3ccccc3c2=O)nc2ccccc21
inactive: growth inhibition [1] 1.63% | growth inhibition [2] -2.29% | viability increase [3] -4.94% | viability [4] 68.2% | viability [5] 81.2% | inhibition [6] 0.65% | RAM network inhibition [7] 2.45%

C/C=C/Cn1c(N(C)Cc2ccccc2)nc2c1c(=O)[nH]c(=O)n2C
inactive: growth inhibition [1] -17.4% | growth inhibition [2] -23.1% | viability increase [3] 0.04% | viability [4] 102% | viability [5] 87.6% | inhibition [6] 0.445% | RAM network inhibition [7] 3.49%

COC(=O)c1ccc(C2c3c(n[nH]c3C)C(=O)N2c2ccc(C)cc2)cc1 (stereo not given)
inactive: growth inhibition [1] 10.6% | growth inhibition [2] -0.115% | viability increase [3] 0.79% | viability [4] 70.6% | viability [5] 86.4% | inhibition [6] 0.34% | RAM network inhibition [7] 0.36%

Cc1ccc(OCC(=O)O)c(-n2nc3ccccc3n2)c1
inactive: growth inhibition [1] -10.3% | growth inhibition [2] 0.43% | viability increase [3] 0.43% | viability [4] 89.9% | viability [5] 102% | inhibition [6] 2.7% | RAM network inhibition [7] 2.69%

O=C(Cn1ncc2c1-c1ccccc1OC2)N(Cc1ccco1)C1CCCCC1
inactive: growth inhibition [1] 0.715% | growth inhibition [2] -5.62% | viability increase [3] -2.69% | viability [4] 78.5% | viability [5] 74.9% | inhibition [6] 2.08% | RAM network inhibition [7] 3.96%

CCOC1CCCCC1NS(=O)(=O)c1ccc(Cl)cc1 (stereo not given)
inactive: growth inhibition [1] -3.5% | growth inhibition [2] 1.71% | viability increase [3] -3.23% | viability [4] 99.3% | viability [5] 91.7% | inhibition [6] 1.5% | RAM network inhibition [7] 2.71%

CC(=O)Nc1ccc(S(=O)(=O)NC2=NCN(CCOC(=O)c3ccccc3)CN2)cc1
inactive: growth inhibition [1] -3.64% | growth inhibition [2] 5.12% | viability increase [3] -1.37% | viability [4] 92.7% | viability [5] 93.6% | inhibition [6] 1.29% | RAM network inhibition [7] 1.02%

Nc1nc2n(n1)C(c1ccccc1)CC(c1ccc(F)cc1)N2 (stereo not given)
inactive: growth inhibition [1] -2.32% | growth inhibition [2] 16.9% | viability increase [3] -0.53% | viability [4] 97.9% | viability [5] 98.2% | inhibition [6] 0.145% | RAM network inhibition [7] 0.84%

CCCCOCCCNC(=O)Cc1cccs1
inactive: growth inhibition [1] -16.7% | growth inhibition [2] -10.3% | viability increase [3] -2.03% | viability [4] 91.8% | viability [5] 90% | inhibition [6] 0.465% | RAM network inhibition [7] 5.12%

Cc1cc(C)nc(NS(=O)(=O)c2ccc(NC(=O)c3ccco3)cc2)n1
inactive: growth inhibition [1] -5.44% | growth inhibition [2] -11.7% | viability increase [3] -1.87% | viability [4] 100% | viability [5] 95.9% | inhibition [6] 0.26% | RAM network inhibition [7] 2.44%

COc1ccccc1OCC(=O)Nc1ccc(S(=O)(=O)NC(C)=O)cc1
inactive: growth inhibition [1] -17% | growth inhibition [2] -5.72% | viability increase [3] 1.56% | viability [4] 89.2% | viability [5] 103% | inhibition [6] 0.645% | RAM network inhibition [7] 2.08%

COc1ccc(CN2CCCC2C(=O)Nc2ccc(OC)c(OC)c2)cc1OC (stereo not given)
inactive: growth inhibition [1] -5.96% | growth inhibition [2] -5.92% | viability increase [3] -2.8% | viability [4] 102% | viability [5] 97.3% | inhibition [6] 0.71% | RAM network inhibition [7] 0.26%

CC1(C)CC(=O)c2c(Cc3ccccc3)n[nH]c2C1
inactive: growth inhibition [1] 0.375% | growth inhibition [2] -8.27% | viability increase [3] -1.7% | viability [4] 98.3% | viability [5] 90.5% | inhibition [6] 2.2% | RAM network inhibition [7] -0.11%

O=C(Cn1cc2c(n1)CCCC2)Nc1cc(-c2cccc(Cl)c2)no1
inactive: growth inhibition [1] 3.94% | growth inhibition [2] 3.73% | viability increase [3] 0.67% | viability [4] 99.2% | viability [5] 87.2% | inhibition [6] 0.9% | RAM network inhibition [7] 2.24%

O=C(Nc1ccc(-c2nc3cccnc3s2)cc1)c1ccc(Br)o1
inactive: growth inhibition [1] 11.6% | growth inhibition [2] 19.6% | viability increase [3] 3.03% | viability [4] 105% | viability [5] 101% | inhibition [6] 1.11% | RAM network inhibition [7] 0.96%

CC(=O)c1cccc(NC(=O)c2c(F)c(F)c(F)c(F)c2F)c1
inactive: growth inhibition [1] -4.19% | growth inhibition [2] 6.79% | viability increase [3] -7.13% | viability [4] 95% | viability [5] 88.4% | inhibition [6] 1.01% | RAM network inhibition [7] -0.87%

— PubChem BioAssay
